Columns and labels:
Cytochrome P450 2C9 = Cytochrome P450 2C9 (Homo sapiens, UniProt P11712); assay: Inhibition of CYP2C9 in human liver microsomes using diclofenac as substrate preincubated for 10 mins followed by NADPH addition and measured by LC-MS/MS analysis; type: ADME
[1] = Half life in rat at 1 mg/kg, iv by LC-MS/MS analysis; type: ADME, organism-based; conditions: in vivo
Cytochrome P450 3A4 [2] = biological target: T1, Cytochrome P450 3A4 (Homo sapiens, UniProt P08684); assay: Inhibition of CYP3A4 in human liver microsomes using midazolam as substrate preincubated for 7 mins followed by NADPH addition and measured by LC-MS/MS analysis; type: ADME
[3] = Half life in human assessed as 5-cyclopropyl-2-(4-fluorophenyl)-N-methyl-6-(methylsulfonamido)benzofuran-3-carboxamide level; type: ADME
Cytochrome P450 2C19 = Cytochrome P450 2C19 (Homo sapiens, UniProt P33261); assay: Inhibition of CYP2C19 in human liver microsomes using mephenytoin as substrate preincubated for 10 mins followed by NADPH addition and measured by LC-MS/MS analysis; type: ADME
[4] = AUC in rat at 5 mg/kg, po by LC-MS/MS analysis; type: ADME, organism-based; conditions: in vivo
[5] = Blood clearance in Beagle dog at 1 mg/kg, iv by LC-MS/MS analysis; type: ADME, organism-based, Canis lupus familiaris; conditions: whole blood
In short: (§1)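 Rat and dog received a single i.v. dose of 1 mg/kg in DMSO/20% hydroxypropyl-β-cyclodextrin (10/90), pH adjusted. Clearance was taken from blood or plasma concentration–time profiles.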

[6] = Blood clearance in rat at 1 mg/kg, iv by LC-MS/MS analysis; type: ADME, organism-based; conditions: whole blood; in short: as §1
[7] = Oral bioavailability in rat at 5 mg/kg by LC-MS/MS analysis; type: ADME, organism-based; conditions: in vivo
[8] = Blood clearance in rat at 1 mg/kg, iv by LC-MS/MS analysis relative to hepatic blood flow; type: ADME, organism-based; conditions: in vivo
In short: (§2)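 Clearance expressed as a percentage of liver blood flow: compound blood or plasma clearance after i.v. dosing divided by the hepatic blood flow of that species.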

[9] = Volume of distribution at steady state in rat at 1 mg/kg, iv by LC-MS/MS analysis; type: ADME, organism-based; conditions: in vivo, read-out: Vdss
Cytochrome P450 3A4 [10] = biological target: T1, Cytochrome P450 3A4; assay: Inhibition of CYP3A4 in human liver microsomes using nifedipine as substrate preincubated for 7 mins followed by NADPH addition and measured by LC-MS/MS analysis; type: ADME
[11] = Plasma clearance in cynomolgus monkey at 1 mg/kg, iv by LC-MS/MS analysis relative to hepatic blood flow; type: ADME, organism-based, Macaca fascicularis; conditions: in vivo; in short: as §2
[12] = Plasma clearance in CD1 mouse at 1 mg/kg, iv by LC-MS/MS analysis relative to hepatic blood flow; type: ADME, organism-based; conditions: in vivo; in short: as §2
[13] = Plasma clearance in cynomolgus monkey at 1 mg/kg, iv by LC-MS/MS analysis; type: ADME, organism-based, Macaca fascicularis
[14] = Half life in human hepatocytes at 0.5 uM by LC-MS/MS analysis; type: ADME, cell-based, Hepatocyte
In short: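 Cryopreserved human hepatocytes were incubated with compound for up to 2 h, and metabolic turnover was followed to estimate half-life.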

Hepatitis C virus = assay: Antiviral activity against HCV genotype1 infected in human assessed as reduction in plasma viral RNA level at 420 mg, po administered as single dose; type: functional, Hepacivirus hominis, genotype 1
Cytochrome P450 3A4 [15] = biological target: T1, Cytochrome P450 3A4; assay: Inhibition of CYP3A4 in human liver microsomes using atorvastatin as substrate preincubated for 7 mins followed by NADPH addition and measured by LC-MS/MS analysis; type: ADME
[16] = Blood clearance in Beagle dog at 1 mg/kg, iv by LC-MS/MS analysis relative to hepatic blood flow; type: ADME, organism-based, Canis lupus familiaris; conditions: in vivo; in short: as §2
[17] = Clearance in rat at 1 mg/kg, iv by LC-MS/MS analysis; type: ADME, organism-based; conditions: in vivo
[18] = Blood clearance in CD1 mouse at 1 mg/kg, iv by LC-MS/MS analysis relative to hepatic blood flow; type: ADME, organism-based; conditions: in vivo; in short: as §2
Cytochrome P450 1A2 = biological target: T2, Cytochrome P450 1A2 (Homo sapiens, UniProt P05177); assay: Inhibition of CYP1A2 in human liver microsomes at 0.033 to 33 uM using phenacetin as substrate preincubated for 10 mins followed by NADPH addition and measured by LC-MS/MS analysis; type: ADME
T2 sequence (P05177 whole entry): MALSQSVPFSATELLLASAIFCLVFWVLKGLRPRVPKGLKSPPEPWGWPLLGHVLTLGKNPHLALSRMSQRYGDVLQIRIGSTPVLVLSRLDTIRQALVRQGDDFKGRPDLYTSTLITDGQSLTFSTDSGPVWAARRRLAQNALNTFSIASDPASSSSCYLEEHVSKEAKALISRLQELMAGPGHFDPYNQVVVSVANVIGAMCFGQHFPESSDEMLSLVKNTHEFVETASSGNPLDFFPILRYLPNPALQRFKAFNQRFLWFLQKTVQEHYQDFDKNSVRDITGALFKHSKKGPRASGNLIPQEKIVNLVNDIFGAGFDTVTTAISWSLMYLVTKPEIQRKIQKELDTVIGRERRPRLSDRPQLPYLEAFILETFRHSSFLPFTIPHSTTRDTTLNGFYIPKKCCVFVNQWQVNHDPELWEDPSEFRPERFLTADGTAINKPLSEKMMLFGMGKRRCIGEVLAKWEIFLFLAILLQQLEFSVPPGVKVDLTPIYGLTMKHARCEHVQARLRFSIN

Cytochrome P450 2D6 = Cytochrome P450 2D6 (Homo sapiens, UniProt P10635); assay: Inhibition of CYP2D6 in human liver microsomes at 0.033 to 33 uM using bufuralol as substrate preincubated for 10 mins followed by NADPH addition and measured by LC-MS/MS analysis; type: ADME
[19] = biological target: Voltage-gated inwardly rectifying potassium channel KCNH2 (Homo sapiens, UniProt Q12809); assay: Inhibition of human ERG by patch clamp electrophysiology method
In short: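 hERG activity was measured by patch-clamp electrophysiology as the reduction in channel current caused by the compound, giving an IC50.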

[20] = Blood clearance in CD1 mouse at 1 mg/kg, iv by LC-MS/MS analysis; type: ADME, organism-based; conditions: whole blood
[21] = Blood clearance in cynomolgus monkey at 1 mg/kg, iv by LC-MS/MS analysis relative to hepatic blood flow; type: ADME, organism-based, Macaca fascicularis; conditions: in vivo; in short: as §2
[22] = Half life in rat hepatocytes at 0.5 uM by LC-MS/MS analysis; type: ADME, cell-based, Hepatocyte

Cytochrome P450 2C9, sequence (P11712 whole entry): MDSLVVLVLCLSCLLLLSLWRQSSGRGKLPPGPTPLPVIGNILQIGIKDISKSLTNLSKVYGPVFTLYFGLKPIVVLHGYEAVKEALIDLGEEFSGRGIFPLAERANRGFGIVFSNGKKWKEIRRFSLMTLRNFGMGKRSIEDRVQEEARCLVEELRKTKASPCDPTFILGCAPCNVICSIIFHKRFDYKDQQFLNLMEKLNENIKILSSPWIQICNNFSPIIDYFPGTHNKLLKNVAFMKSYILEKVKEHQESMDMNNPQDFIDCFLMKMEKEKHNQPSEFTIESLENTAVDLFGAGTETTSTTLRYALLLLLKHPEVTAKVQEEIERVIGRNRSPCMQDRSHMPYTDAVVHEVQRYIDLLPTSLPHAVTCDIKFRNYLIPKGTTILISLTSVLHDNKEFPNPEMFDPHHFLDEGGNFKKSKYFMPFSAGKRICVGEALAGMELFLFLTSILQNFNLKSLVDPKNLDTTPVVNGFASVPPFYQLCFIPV
Cytochrome P450 2C19, sequence (P33261 whole entry): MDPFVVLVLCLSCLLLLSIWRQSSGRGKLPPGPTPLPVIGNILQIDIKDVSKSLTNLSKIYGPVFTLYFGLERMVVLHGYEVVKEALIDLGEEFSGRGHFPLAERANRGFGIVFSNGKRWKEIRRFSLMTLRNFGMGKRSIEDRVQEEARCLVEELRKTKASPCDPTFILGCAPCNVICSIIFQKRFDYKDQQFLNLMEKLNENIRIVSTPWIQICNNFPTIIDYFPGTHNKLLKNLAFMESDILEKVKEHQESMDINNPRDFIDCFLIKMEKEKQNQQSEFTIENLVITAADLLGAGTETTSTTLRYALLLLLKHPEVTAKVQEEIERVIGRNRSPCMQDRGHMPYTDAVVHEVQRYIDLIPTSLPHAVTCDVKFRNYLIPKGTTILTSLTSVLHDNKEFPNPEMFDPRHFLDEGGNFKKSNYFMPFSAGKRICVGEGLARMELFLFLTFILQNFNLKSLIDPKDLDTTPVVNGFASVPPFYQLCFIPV
T1 sequence (P08684 whole entry): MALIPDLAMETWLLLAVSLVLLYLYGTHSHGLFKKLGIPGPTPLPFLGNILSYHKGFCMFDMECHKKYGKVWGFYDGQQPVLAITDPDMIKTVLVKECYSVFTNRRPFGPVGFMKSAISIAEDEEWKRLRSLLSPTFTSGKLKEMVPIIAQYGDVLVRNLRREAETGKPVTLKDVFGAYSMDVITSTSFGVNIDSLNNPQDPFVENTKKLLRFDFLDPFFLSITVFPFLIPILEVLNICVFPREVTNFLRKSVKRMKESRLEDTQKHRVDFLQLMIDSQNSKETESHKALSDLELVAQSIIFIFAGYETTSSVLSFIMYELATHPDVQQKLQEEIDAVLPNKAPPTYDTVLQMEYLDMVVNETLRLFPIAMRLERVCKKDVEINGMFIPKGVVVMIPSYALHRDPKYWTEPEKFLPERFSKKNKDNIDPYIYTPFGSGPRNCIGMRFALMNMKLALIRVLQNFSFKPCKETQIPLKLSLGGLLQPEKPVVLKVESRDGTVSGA
Voltage-gated inwardly rectifying potassium channel KCNH2, sequence (Q12809 whole entry): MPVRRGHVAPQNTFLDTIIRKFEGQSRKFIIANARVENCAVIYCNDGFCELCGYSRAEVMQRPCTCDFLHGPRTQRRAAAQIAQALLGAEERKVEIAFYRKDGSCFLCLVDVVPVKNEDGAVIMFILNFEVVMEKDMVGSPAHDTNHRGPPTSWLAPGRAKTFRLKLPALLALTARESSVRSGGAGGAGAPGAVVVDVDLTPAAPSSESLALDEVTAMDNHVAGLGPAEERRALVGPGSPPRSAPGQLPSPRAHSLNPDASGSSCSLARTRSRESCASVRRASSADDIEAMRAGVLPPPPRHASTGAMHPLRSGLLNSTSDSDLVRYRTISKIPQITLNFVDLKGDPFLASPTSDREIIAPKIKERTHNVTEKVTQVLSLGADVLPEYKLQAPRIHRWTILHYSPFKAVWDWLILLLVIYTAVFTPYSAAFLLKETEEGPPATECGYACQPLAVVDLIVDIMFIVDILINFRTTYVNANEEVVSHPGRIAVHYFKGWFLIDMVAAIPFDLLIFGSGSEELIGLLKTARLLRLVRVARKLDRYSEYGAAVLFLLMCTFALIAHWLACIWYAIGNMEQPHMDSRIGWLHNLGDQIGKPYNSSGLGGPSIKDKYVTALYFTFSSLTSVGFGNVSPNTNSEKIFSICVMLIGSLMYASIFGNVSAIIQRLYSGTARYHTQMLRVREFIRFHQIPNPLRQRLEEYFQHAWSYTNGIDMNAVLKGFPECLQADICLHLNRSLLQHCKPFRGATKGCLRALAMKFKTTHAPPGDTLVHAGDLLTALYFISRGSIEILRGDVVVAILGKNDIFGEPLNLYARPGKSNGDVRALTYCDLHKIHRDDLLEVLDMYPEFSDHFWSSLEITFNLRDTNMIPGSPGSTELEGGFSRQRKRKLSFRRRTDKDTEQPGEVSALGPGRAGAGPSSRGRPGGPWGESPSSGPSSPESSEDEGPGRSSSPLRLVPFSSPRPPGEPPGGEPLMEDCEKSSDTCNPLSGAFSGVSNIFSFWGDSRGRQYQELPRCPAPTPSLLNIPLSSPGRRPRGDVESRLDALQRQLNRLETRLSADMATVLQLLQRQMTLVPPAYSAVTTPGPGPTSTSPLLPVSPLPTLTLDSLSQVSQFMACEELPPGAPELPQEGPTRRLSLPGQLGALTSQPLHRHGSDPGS
Cytochrome P450 2D6, sequence (P10635 whole entry): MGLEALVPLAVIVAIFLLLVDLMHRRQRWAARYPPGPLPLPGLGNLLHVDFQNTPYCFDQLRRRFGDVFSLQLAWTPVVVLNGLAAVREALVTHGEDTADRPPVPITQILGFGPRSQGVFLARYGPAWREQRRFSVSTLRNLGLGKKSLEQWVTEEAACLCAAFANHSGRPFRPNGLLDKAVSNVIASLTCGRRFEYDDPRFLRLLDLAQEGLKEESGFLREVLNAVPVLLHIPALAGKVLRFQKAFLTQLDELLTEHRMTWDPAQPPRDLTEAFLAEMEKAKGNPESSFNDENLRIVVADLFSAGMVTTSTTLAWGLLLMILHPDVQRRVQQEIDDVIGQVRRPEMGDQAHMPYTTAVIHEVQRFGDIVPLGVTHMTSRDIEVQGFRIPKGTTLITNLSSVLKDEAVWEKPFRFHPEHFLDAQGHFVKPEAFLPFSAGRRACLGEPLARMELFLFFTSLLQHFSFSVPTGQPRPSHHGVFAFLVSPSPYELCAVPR

SMILES | IC50 (Cytochrome P450 2C9) [nM] | half-life [1] [min] | IC50 (Cytochrome P450 3A4 [2]) [µM] | IC50 (Cytochrome P450 2C19) [µM] | AUC [4] [ng·h/mL] | bioavailability [7] [%] | Vd [9] [L/kg] | IC50 (Cytochrome P450 3A4 [10]) [µM] | IC50 (Cytochrome P450 3A4 [15]) [µM] | clearance [17] [mL/min/kg] | further results
CNC(=O)c1c(-c2ccc(F)cc2)oc2cc(N(Cc3ccc(B(O)O)c(F)c3)S(C)(=O)=O)c(C3CC3)cc12 | 4900 | 60 | > 33 | 18 | 700 | 23 | 1.4 | 28 | 7.1 | 29 | t1/2 [3]: 45 h; clearance [5]: 11 mL/min/kg; clearance [6]: 29 mL/min/kg; CL [8]: 37%; CL [11]: 100%; CL [12]: 1.1%; clearance [13]: 48 mL/min/kg; half-life at 0.5 µM [14]: 60 min; Activity (Hepatitis C virus): 1.33 log10IU/ml; CL [16]: 19%
CNC(=O)c1c(-c2ccc(F)cc2)oc2cc(-n3nccc3-c3ccc(B(O)O)c(F)c3)c(C3CC3)cc12 | 1500 | 204 | > 33 | 23 | 10000 | 64 | 1.3 | > 33 | 2 | 5.4 | –
CNC(=O)c1c(-c2ccc(F)cc2)oc2cc(-n3ncnc3-c3ccc(B(O)O)c(F)c3)c(C3CC3)cc12 | 2700 | 156 | > 33 | 1.2 | 7600 | 40 | 0.9 | > 33 | 8.9 | 4.5 | –
CNC(=O)c1c(-c2ccc(F)cc2)oc2cc(N(c3cc(Cl)c4c(c3)COB4O)S(C)(=O)=O)c(C3CC3)cc12 | 22000 | 168 | > 33 | > 33 | 5400 | – | 0.9 | > 33 | > 33 | – | CL [18]: 0.6%; inhibition (INH) (Cytochrome P450 1A2): Active; inhibition (INH) (Cytochrome P450 2D6): Active; IC50 [19]: 16 µM; CL [8]: 8.9%; clearance [20]: 0.7 mL/min/kg; CL [16]: 2.1%; CL [21]: 13%
CNC(=O)c1c(-c2ccc(F)cc2)oc2cc(N(c3ccc(B(O)O)c(Cl)c3)S(C)(=O)=O)c(C3CC3)cc12 | 2600 | 222 | > 33 | 7.4 | 4800 | 27 | 1.1 | 8.1 | 4.2 | 5.1 | IC50 [19]: 1.6 µM
CNC(=O)c1c(-c2ccc(F)cc2)oc2cc(N3C(=O)OC[C@@H]3c3ccc(B(O)O)c(F)c3)c(C3CC3)cc12 | – | 72 | – | – | 280 | 8 | 1.3 | – | – | 22 | –
CNC(=O)c1c(-c2ccc(F)cc2)oc2cc(N(C3CCc4c(B(O)O)cccc43)S(C)(=O)=O)c(C3CC3)cc12 (stereo not given) | – | 66 | – | – | 40 | 4 | 3.5 | – | – | 69 | half-life at 0.5 µM [22]: 45 min; t1/2 ([14]; 0.5 µM): < 15 min
CNC(=O)c1c(-c2ccc(F)cc2)oc2cc(N(Cc3ccc(B(O)O)cc3C(F)(F)F)S(C)(=O)=O)c(C3CC3)cc12 | – | – | – | – | – | – | – | – | – | 3.5 | –
